Laboratory results taken from ChEMBL document CHEMBL5303300, “EUbOPEN Chemogenomics Library - Multiplex” (2023).
Values joined by “and” are separate entries in the source; they are usually repeats but may differ in a detail not shown here. Equal entries are not always repeated.

Test system: U2OS
Assay: Multiplex assay against U2OS
Type: toxicity, cell-based
Settings: human, number of replicates 2
Procedure, shortened: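 Tubulin, mitochondrial-mass and membrane-permeability phenotypes are per cents of healthy-nucleus cells. Cells were gated by CellPathfinder machine learning into Hoechst high-intensity objects or normal cells, normal cells into healthy, pyknosed or fragmented nuclei, and pyknosed cells into mitotic or apoptotic. Before that, live cells stained at seeding with Hoechst33342, BioTracker Green Microtubule Cytoskeleton Dye, MitoTracker Red and Annexin V Alexa Fluor 680 were imaged on a CQ1 microscope at 37°C and 5% CO2 after compound addition.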

[1] = 12 h, 10 µM, compound concentration 10 uM
[2] = 24 h, 10 µM, compound concentration 10 uM
[3] = 48 h, 10 µM, compound concentration 10 uM
[4] = 12 h, 1 µM, compound concentration 1 uM
[5] = 24 h, 1 µM, compound concentration 1 uM
[6] = 48 h, 1 µM, compound concentration 1 uM

SMILES: CCOC(=O)Nc1cc(-c2ccc(C)c(NS(C)(=O)=O)c2)nn2c(C)nnc12
- Population Apoptotic (%) [1]: 54% and 50% and 20%
- Population Healthy Nuclei (%) [1]: 66% and 75% and 76% and 53%
- Population Hoechst High Intensity Objects (%) [1]: 0%
- Population Membrane Permeable-Phenotype (%) [1]: 3% and 0% and 5%
- Population Mitochondria Different-Phenotype (%) [1]: 3% [middle of 4 runs]
- Population Mitotic Cells (%) [1]: 45% and 50% and 80%
- Population Normal (%) [1]: 100%
- Population Pyknosed Nuclei (%) [1]: 24% and 19% and 17% and 15%
- Population Tubulin-Different-Phenotype (%) [1]: 59% [middle of 4 runs]
- Population Apoptotic (%) [2]: 70% and 65% and 53% and 66%
- Population Healthy Nuclei (%) [2]: 59% and 69% and 67% and 50%
- Population Hoechst High Intensity Objects (%) [2]: 0%
- Population Membrane Permeable-Phenotype (%) [2]: 6% [middle of 4 runs]
- Population Mitotic Cells (%) [2]: 29% and 35% and 46% and 33%
- Population Normal (%) [2]: 100% and 99%
- Population Pyknosed Nuclei (%) [2]: 20% [middle of 4 runs]
- Population Tubulin-Different-Phenotype (%) [2]: 71% [middle of 4 runs]
- Population Apoptotic (%) [3]: 85% and 72% and 76%
- Population Fragmented Nuclei (%) [3]: 30% and 20% and 18%
- Population Healthy Nuclei (%) [3]: 30% and 33% and 51%
- Population Hoechst High Intensity Objects (%) [3]: 0% and 3%
- Population Mitochondria Different-Phenotype (%) [3]: 9% and 0% and 3%
- Population Mitotic Cells (%) [3]: 14% and 27% and 23%
- Population Normal (%) [3]: 100% and 96% and 99%
- Population Pyknosed Nuclei (%) [3]: 38% and 45% and 27% and 29%

SMILES: CNc1ncc2cc(-c3ccc(-c4cccc(C)n4)cc3Cl)c(=O)n(C[C@H]3OC[C@H](N)CO3)c2n1
- Population Apoptotic (%) [4]: 75% and 70%
- Population Healthy Nuclei (%) [4]: 33% and 85%
- Population Hoechst High Intensity Objects (%) [4]: 0%
- Population Mitochondria Different-Phenotype (%) [4]: 7% and 0%
- Population Mitotic Cells (%) [4]: 25% and 29%
- Population Normal (%) [4]: 100% and 99%
- Population Pyknosed Nuclei (%) [4]: 19% and 10%
- Population Tubulin-Different-Phenotype (%) [4]: 42% and 70%
- Population Apoptotic (%) [1]: 60% and 36%
- Population Fragmented Nuclei (%) [1]: 38% and 16%
- Population Healthy Nuclei (%) [1]: 28% and 54%
- Population Hoechst High Intensity Objects (%) [1]: 5% and 0%
- Population Membrane Permeable-Phenotype (%) [1]: 15% and 11%
- Population Mitotic Cells (%) [1]: 39% and 63%
- Population Normal (%) [1]: 94% and 99%
- Population Pyknosed Nuclei (%) [1]: 32% and 29%
- Population Tubulin-Different-Phenotype (%) [1]: 50% and 38%
- Population Apoptotic (%) [5]: 80% and 76%
- Population Healthy Nuclei (%) [5]: 42% and 79%
- Population Hoechst High Intensity Objects (%) [5]: 0%
- Population Mitochondria Different-Phenotype (%) [5]: 5% and 1%
- Population Mitotic Cells (%) [5]: 20% and 23%
- Population Normal (%) [5]: 100% and 99%
- Population Pyknosed Nuclei (%) [5]: 23% and 12%
- Population Tubulin-Different-Phenotype (%) [5]: 50% and 75%
- Population Apoptotic (%) [2]: 43% and 53%
- Population Fragmented Nuclei (%) [2]: 31% and 17%
- Population Healthy Nuclei (%) [2]: 20% and 51%
- Population Hoechst High Intensity Objects (%) [2]: 6% and 1%
- Population Mitochondria Different-Phenotype (%) [2]: 57% and 19%
- Population Mitotic Cells (%) [2]: 56% and 46%
- Population Normal (%) [2]: 93% and 98%
- Population Pyknosed Nuclei (%) [2]: 47% and 31%
- Population Tubulin-Different-Phenotype (%) [2]: 21% and 32%
- Population Apoptotic (%) [6]: 75% and 83%
- Population Healthy Nuclei (%) [6]: 54% and 80%
- Population Hoechst High Intensity Objects (%) [6]: 0%
- Population Membrane Permeable-Phenotype (%) [6]: 9% and 2%
- Population Mitochondria Different-Phenotype (%) [6]: 4% and 1%
- Population Mitotic Cells (%) [6]: 25% and 16%
- Population Normal (%) [6]: 100% and 99%
- Population Pyknosed Nuclei (%) [6]: 16% and 13%
- Population Tubulin-Different-Phenotype (%) [6]: 73% and 79%
- Population Apoptotic (%) [3]: 60% and 61%
- Population Fragmented Nuclei (%) [3]: 45% and 16%
- Population Hoechst High Intensity Objects (%) [3]: 5% and 1%
- Population Mitotic Cells (%) [3]: 39% and 38%
- Population Normal (%) [3]: 94% and 98%
- Population Pyknosed Nuclei (%) [3]: 41% and 34%
- Population Tubulin-Different-Phenotype (%) [3]: 44% and 50%

SMILES: CN(C)CCCNc1ccnc(Nc2cccc(Cl)c2)n1
- Population Apoptotic (%) [4]: 60% and 50%
- Population Fragmented Nuclei (%) [4]: 6% and 5%
- Population Healthy Nuclei (%) [4]: 84% and 82%
- Population Hoechst High Intensity Objects (%) [4]: 0%
- Population Membrane Permeable-Phenotype (%) [4]: 0%
- Population Mitochondria Different-Phenotype (%) [4]: 0%
- Population Mitotic Cells (%) [4]: 39% and 50%
- Population Normal (%) [4]: 100%
- Population Pyknosed Nuclei (%) [4]: 9% and 11%
- Population Tubulin-Different-Phenotype (%) [4]: 70% and 42%
- Population Apoptotic (%) [1]: 50%
- Population Fragmented Nuclei (%) [1]: 11% and 17%
- Population Healthy Nuclei (%) [1]: 79% and 67%
- Population Hoechst High Intensity Objects (%) [1]: 0%
- Population Membrane Permeable-Phenotype (%) [1]: 4% and 5%
- Population Mitochondria Different-Phenotype (%) [1]: 4% and 5%
- Population Mitotic Cells (%) [1]: 50%
- Population Normal (%) [1]: 100%
- Population Pyknosed Nuclei (%) [1]: 9% and 14%
- Population Tubulin-Different-Phenotype (%) [1]: 52% and 42%
- Population Apoptotic (%) [5]: 66% and 82%
- Population Fragmented Nuclei (%) [5]: 2% and 4%
- Population Healthy Nuclei (%) [5]: 91% and 88%
- Population Hoechst High Intensity Objects (%) [5]: 0%
- Population Membrane Permeable-Phenotype (%) [5]: 0% and 2%
- Population Mitochondria Different-Phenotype (%) [5]: 0% and 1%
- Population Mitotic Cells (%) [5]: 33% and 17%
- Population Normal (%) [5]: 100%
- Population Pyknosed Nuclei (%) [5]: 6% and 7%
- Population Tubulin-Different-Phenotype (%) [5]: 51% and 74%
- Population Apoptotic (%) [2]: 38% and 33%
- Population Fragmented Nuclei (%) [2]: 14% and 22%
- Population Healthy Nuclei (%) [2]: 67% and 54%
- Population Hoechst High Intensity Objects (%) [2]: 0%
- Population Membrane Permeable-Phenotype (%) [2]: 2% and 6%
- Population Mitochondria Different-Phenotype (%) [2]: 6% and 3%
- Population Mitotic Cells (%) [2]: 61% and 66%
- Population Normal (%) [2]: 100%
- Population Pyknosed Nuclei (%) [2]: 18% and 22%
- Population Tubulin-Different-Phenotype (%) [2]: 64% and 48%
- Population Apoptotic (%) [6]: 70% and 78%
- Population Fragmented Nuclei (%) [6]: 5% and 3%
- Population Healthy Nuclei (%) [6]: 81% and 89%
- Population Hoechst High Intensity Objects (%) [6]: 0%
- Population Membrane Permeable-Phenotype (%) [6]: 0% and 1%
- Population Mitochondria Different-Phenotype (%) [6]: 0%
- Population Mitotic Cells (%) [6]: 30% and 21%
- Population Normal (%) [6]: 100% and 99%
- Population Pyknosed Nuclei (%) [6]: 13% and 7%
- Population Tubulin-Different-Phenotype (%) [6]: 56% and 80%
- Population Apoptotic (%) [3]: 94% and 73%
- Population Fragmented Nuclei (%) [3]: 15% and 14%
- Population Healthy Nuclei (%) [3]: 47% and 50%
- Population Hoechst High Intensity Objects (%) [3]: 3% and 1%
- Population Membrane Permeable-Phenotype (%) [3]: 12% and 5%
- Population Mitochondria Different-Phenotype (%) [3]: 4% and 5%
- Population Normal (%) [3]: 96% and 98%
- Population Pyknosed Nuclei (%) [3]: 37% and 34%
- Population Tubulin-Different-Phenotype (%) [3]: 62% and 67%
